Measurements from ChEMBL document CHEMBL5532745, “Enzymatic Synthesis of Austroeupatol Esters with Enhanced Antiprotozoal Activity” (ACS Med Chem Lett, 2024).
Each block holds one compound with its values, some of them ahead of it.

Assays:
[1] = Cytotoxicity against African green monkey Vero cells incubated for 48 hrs by MTT assay; type: toxicity, cell-based; conditions: chlorocebus sabaeus
How it was run: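 Uninfected Vero cells exposed to compounds; viability read by MTT assay to estimate cytotoxicity for selectivity assessment.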

[2] = tested on: Trypanosoma cruzi; assay: Antiprotozoal activity against Trypanosoma cruzi Tulahuen strain amastigotes expressing Escherichia coli beta-galactosidase cultured in Vero cells assessed as growth inhibition incubated for 5 days; type: functional, organism-based; conditions: 120 h
How it was run: (§1)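 Vero cells infected with trypomastigotes carrying β-galactosidase; intracellular parasites exposed to compounds, growth inhibition read spectrophotometrically.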

[3] = tested on: Leishmania infantum; assay: Antiprotozoal activity against Leishmania infantum MHOM/BR/2002/LPC-RPV promastigotes assessed as growth inhibition at 25 uM incubated for 5 days relative to control; type: functional; conditions: 120 h, time 5 day, read-out: GI
[4] = tested on: Trypanosoma cruzi; assay: Antiprotozoal activity against Trypanosoma cruzi epimastigotes assessed as growth inhibition at 25 uM incubated for 5 days relative to control; type: functional; conditions: 120 h, time 5 day, read-out: GI
[5] = tested on: Trypanosoma cruzi; assay: Antiprotozoal activity against Trypanosoma cruzi Tulahuen strain amastigotes expressing Escherichia coli beta-galactosidase cultured in Vero cells assessed as growth inhibition at 10 uM incubated for 5 days relative to control; type: functional; conditions: 120 h, time 5 day, read-out: GI; how it was run: as §1
[6] = tested on: Leishmania infantum; assay: Antiprotozoal activity against Leishmania infantum MHOM/BR/2002/LPC-RPV promastigotes assessed as growth inhibition at 25 uM incubated for 5 days; type: functional, organism-based

IC50 [2]: 2260 nM
Compound: C=C1CC[C@@H]2[C@H](COC(=O)CCc3c[nH]c4ccccc34)[C@H](O)[C@H](O)C[C@@]2(C)[C@@H]1CCc1ccoc1
CC50 at 48 h [1]: < 10 µM
inhibition of growth at 25 µM [3]: 91.5%
inhibition of growth at 25 µM [4]: 64.3%
inhibition of growth at 10 µM [5]: 98.7%

Compound: C=C1CC[C@@H]2[C@H](COC(=O)CCCCCCCCCCC)[C@H](OC(=O)CCCCCCCCCCC)[C@H](O)C[C@@]2(C)[C@@H]1CCc1ccoc1
inhibition of growth at 25 µM [3]: 2.4%
inhibition of growth at 25 µM [4]: 46.8%
inhibition of growth at 10 µM [5]: 4.73%

IC50 [2]: 2060 nM
Compound: C=C1CC[C@@H]2[C@H](COC(=O)CCCC[C@@H]3CCSS3)[C@H](O)[C@H](O)C[C@@]2(C)[C@@H]1CCc1ccoc1
CC50 at 48 h [1]: < 10 µM
inhibition of growth at 25 µM [3]: 47.7%
inhibition of growth at 25 µM [4]: 58.5%
inhibition of growth at 10 µM [5]: 95.2%

IC50 [2]: > 15000 nM
Compound: C=C1CC[C@@H]2[C@H](CO)[C@H](O)[C@H](O)C[C@@]2(C)[C@@H]1CCc1ccoc1
CC50 at 48 h [1]: 85.4 µM
inhibition of growth at 25 µM [3]: 0%
inhibition of growth at 25 µM [4]: 24.9%
inhibition of growth at 10 µM [5]: 28%

Compound: C=C1CC[C@@H]2[C@H](COC(C)=O)[C@H](O)[C@H](O)C[C@@]2(C)[C@@H]1CCc1ccoc1
inhibition of growth at 25 µM [3]: 15.7%
inhibition of growth at 25 µM [4]: 21.6%
inhibition of growth at 10 µM [5]: 22.7%

Compound: C=C1CC[C@@H]2[C@H](COC(=O)CCCCCCCCCCCCCCC)[C@H](O)[C@H](O)C[C@@]2(C)[C@@H]1CCc1ccoc1
inhibition of growth at 25 µM [3]: 0%
inhibition of growth at 25 µM [4]: 24.9%
inhibition of growth at 10 µM [5]: 2.98%

Compound: C=C1CC[C@@H]2[C@H](COC(=O)CCCCCCCCCCC)[C@H](O)[C@H](O)C[C@@]2(C)[C@@H]1CCc1ccoc1
inhibition of growth at 25 µM [3]: 29.1%
inhibition of growth at 25 µM [4]: 69.7%
inhibition of growth at 10 µM [5]: 12.5%

Compound: C=C1CC[C@@H]2[C@H](COC(=O)CCCCCCCCCCCCCCC)[C@H](OC(=O)CCCCCCCCCCCCCCC)[C@H](O)C[C@@]2(C)[C@@H]1CCc1ccoc1
inhibition of growth at 25 µM [3]: 0%
inhibition of growth at 25 µM [4]: 31.8%
inhibition of growth at 10 µM [5]: 2.06%

IC50 [2]: 8500 nM
Compound: C=C1CC[C@@H]2[C@H](COC(=O)CCCC)[C@H](O)[C@H](O)C[C@@]2(C)[C@@H]1CCc1ccoc1
CC50 at 48 h [1]: 19.3 µM
inhibition of growth at 25 µM [3]: 94.1%
inhibition of growth at 25 µM [4]: 93.5%
inhibition of growth at 10 µM [5]: 99.1%

Compound: C=C1CC[C@@H]2[C@H](COC(=O)CCCCCCC)[C@H](OC(=O)CCCCCCC)[C@H](O)C[C@@]2(C)[C@@H]1CCc1ccoc1
inhibition of growth at 25 µM [3]: 16.4%
inhibition of growth at 25 µM [4]: 27.4%
inhibition of growth at 10 µM [5]: 9.79%

IC50 [2]: 7030 nM
Compound: C=C1CC[C@@H]2[C@H](COC(=O)CCCCCCC)[C@H](O)[C@H](O)C[C@@]2(C)[C@@H]1CCc1ccoc1
CC50 at 48 h [1]: 18.1 µM
inhibition of growth at 25 µM [3]: 57.1%
inhibition of growth at 25 µM [4]: 99.5%
inhibition of growth at 10 µM [5]: 100%

IC50 [2]: 940 nM
Compound: O=C(Cn1ccnc1[N+](=O)[O-])NCc1ccccc1 [BENZNIDAZOLE]
CC50 at 48 h [1]: > 384 µM

Compound: MEGLUMINE ANTIMONATE
IC50 [6]: 20 µM
